One compound from ChEMBL document CHEMBL1145585, “Discovery of novel 4-amino-6-arylaminopyrimidine-5-carbaldehyde oximes as dual inhibitors of EGFR and ErbB-2 protein tyrosine kinases” (Bioorg Med Chem Lett, 2008) can be followed below.

Format in all cases: ADME, organism-based
The nature of data set [1]: Cmax in Sprague-Dawley rat at 10 mg/kg, po. Set-up: dose 10 mg/kg, route oral. The note with it: in vivo. An outline of the steps: (§1)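 Sprague–Dawley rats were dosed 2 mg/kg iv in 10% solutol in D5W and 10 mg/kg po in 0.5% hydroxypropyl methylcellulose. Plasma levels were followed to derive the pharmacokinetic parameters.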
Data set [2] in a line: Clearance in Sprague-Dawley rat at 2 mg/kg, iv and 10 mg/kg, po. The following applies: in vivo. The method, boiled down:
as §1

Data set [3] is described as follows: Volume of distribution at steady state in Sprague-Dawley rat at 2 mg/kg, iv and 10 mg/kg, po. The following applies: in vivo, read-out: Vdss. The method, boiled down: as §1
Data set [4] is described as follows: Tmax in Sprague-Dawley rat at 10 mg/kg, po. Also on record: dose 10 mg/kg, route oral. The note with it: in vivo. An outline of the steps: as §1
A short description of data set [5]: Half life in Sprague-Dawley rat at 10 mg/kg, po. Also on record: dose 10 mg/kg, route oral. The note with it: in vivo. An outline of the steps:
as §1

Data set [6] is described as follows: AUC in Sprague-Dawley rat at 10 mg/kg, po. Set-up: dose 10 mg/kg, route oral. The following applies: plasma. An outline of the steps:
as §1

A short description of data set [7]: Bioavailability in Sprague-Dawley rat at 2 mg/kg, iv and 10 mg/kg, po. The following applies: in vivo. An outline of the steps: as §1

`CO/N=C/c1c(N)ncnc1Nc1ccc(OCc2ccccc2)c(Cl)c1` returned a Cmax in data set [1] of 5.7 µM. In data set [2], this compound yielded a clearance of 3.56 mL/min/kg. Moreover, in data set [3], the Vd stood at 0.17 L/kg. In data set [4], the Tmax was determined as 0.63 h. This compound had a half-life in data set [5] of 8.4 h. For the same compound, in data set [6], the exposure (AUC) was found to be 19.3 µM·h. The compound also showed a bioavailability in data set [7] of 15%.

The term Cmax denotes the maximum level reached in the sampled fluid or tissue. One may read the Tmax as the time from dosing to the highest level. As a reminder, the half-life is the time needed for the level to fall by half in the phase considered. A low value points to fast loss. What is called AUC is the area under the concentration-time curve, a measure of exposure. A higher AUC goes with high exposure. The bioavailability is dose-corrected exposure relative to a reference, in per cent. Low readings indicate little systemic uptake, high ones much systemic uptake.
